This passage reports pKi and inhibition results from ChEMBL document CHEMBL3853360, “Combined Interactions with I1-, I2-Imidazoline Binding Sites and α2-Adrenoceptors To Manage Opioid Addiction” (ACS Med Chem Lett, 2016).

SMILES strings stand for the structures.

For test [1], the target named is T1, Adrenergic receptor alpha-2 (Rattus norvegicus, UniProt P22086+P19328+P22909).
T1 sequence (P22086 whole entry): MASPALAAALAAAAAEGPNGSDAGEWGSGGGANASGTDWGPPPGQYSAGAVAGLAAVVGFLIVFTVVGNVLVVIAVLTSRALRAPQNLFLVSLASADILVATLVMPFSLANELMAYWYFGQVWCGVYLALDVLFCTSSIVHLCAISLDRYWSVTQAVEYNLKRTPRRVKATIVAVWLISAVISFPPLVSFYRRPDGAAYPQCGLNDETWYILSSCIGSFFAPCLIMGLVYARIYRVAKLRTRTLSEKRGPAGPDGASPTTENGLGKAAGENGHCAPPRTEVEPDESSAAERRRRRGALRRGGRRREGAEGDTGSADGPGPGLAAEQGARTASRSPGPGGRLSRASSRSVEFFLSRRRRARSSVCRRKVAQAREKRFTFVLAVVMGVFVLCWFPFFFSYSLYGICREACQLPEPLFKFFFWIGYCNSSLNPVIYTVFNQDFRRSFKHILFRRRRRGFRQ
T1 sequence (P19328 whole entry): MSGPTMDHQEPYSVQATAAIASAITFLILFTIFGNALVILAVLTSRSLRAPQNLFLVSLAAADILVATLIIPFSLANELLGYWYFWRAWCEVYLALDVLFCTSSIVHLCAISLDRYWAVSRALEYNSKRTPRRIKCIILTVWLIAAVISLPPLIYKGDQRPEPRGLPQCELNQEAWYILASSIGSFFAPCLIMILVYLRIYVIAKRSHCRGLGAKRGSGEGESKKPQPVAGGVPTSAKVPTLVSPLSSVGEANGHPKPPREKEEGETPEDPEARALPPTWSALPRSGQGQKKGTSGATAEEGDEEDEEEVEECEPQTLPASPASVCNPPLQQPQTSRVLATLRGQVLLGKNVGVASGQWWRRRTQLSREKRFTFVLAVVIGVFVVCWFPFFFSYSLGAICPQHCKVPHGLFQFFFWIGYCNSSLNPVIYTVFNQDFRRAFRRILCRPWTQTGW
T1 sequence (P22909 whole entry): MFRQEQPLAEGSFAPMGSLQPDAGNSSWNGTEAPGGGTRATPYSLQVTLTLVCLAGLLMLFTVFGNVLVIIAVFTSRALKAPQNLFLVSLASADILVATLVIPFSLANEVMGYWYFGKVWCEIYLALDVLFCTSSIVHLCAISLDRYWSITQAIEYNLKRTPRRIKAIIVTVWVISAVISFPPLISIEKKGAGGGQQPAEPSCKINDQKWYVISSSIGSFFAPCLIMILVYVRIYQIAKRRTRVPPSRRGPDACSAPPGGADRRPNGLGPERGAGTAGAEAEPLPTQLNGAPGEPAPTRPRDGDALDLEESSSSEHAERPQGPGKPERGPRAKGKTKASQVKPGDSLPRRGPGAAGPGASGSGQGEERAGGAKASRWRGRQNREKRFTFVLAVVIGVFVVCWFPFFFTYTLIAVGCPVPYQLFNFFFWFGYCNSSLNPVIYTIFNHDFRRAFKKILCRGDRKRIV
Description: Displacement of [3H]-RX 821002 from alpha2-AR in Sprague-Dawley rat brain membranes after 30 mins by liquid scintillation counting. Format: cell membranes, Membrane. The method, boiled down: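 Radioligand competition binding with pKi determined by displacement. I1 sites: [125I]-p-iodoclonidine on rat kidney membranes. I2 sites: [3H]-2-BFI on rat brain membranes. α2-ARs: [3H]-RX821002 on rat brain membranes.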

Test [2] is described as follows: Reduction in morphine dependence expression in CD1 mouse assessed as inhibition of naloxone-precipitated forepaw tremor frequency at 5 mg/kg, ip administered acutely 15 mins prior to naloxone challenge relative to control. The class given is functional, organism-based.
Test [3] in a line: Reduction in morphine dependence expression in CD1 mouse assessed as inhibition of naloxone-precipitated jumping at 10 mg/kg, ip administered acutely 15 mins prior to naloxone challenge relative to control. Format: functional, organism-based.
Test [4] can be described thus: Reduction in morphine dependence expression in CD1 mouse assessed as inhibition of naloxone-precipitated teeth chattering frequency at 5 mg/kg, ip administered acutely 15 mins prior to naloxone challenge relative to control. Format: functional, organism-based.
A short description of test [5]: Reduction in morphine dependence expression in CD1 mouse assessed as inhibition of naloxone-precipitated rearing frequency at 10 mg/kg, ip administered acutely 15 mins prior to naloxone challenge relative to control. Format: functional, organism-based.

In turn, `Cc1ccccc1NCC1=NCCN1` had a pKi in test [1] of 7.73. Moreover, the inhibition in test [2] turned out to be 86%; in test [3], 98%; in test [4] it was 86%; in test [5], 93%.
